≈ marks a conversion by molar mass, not a printed value.
Tests used:
[1] = Drug metabolism in human liver microsomes after 20 mins; assay type: ADME, Microsome; settings: read-out: Drug metabolism
Summary of the method: (§1)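 Liver microsomes (human or mouse) incubated with compound for 20 min; %lability reported as % of compound metabolized.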

[2] = Equilibrium solubility of the compound in phosphate buffer at pH 7.4 after 16 hrs by HPLC analysis; assay type: physicochemical
[3] = Inhibition of Akt phosphorylation at S473 in PTEN deficient human PC3 cells; assay type: cell-based; settings: PC-3
[4] = target: Cytochrome P450 3A4 (Homo sapiens, UniProt P08684); experiment: Inhibition of human recombinant CYP3A4; assay type: ADME
[5] = Drug metabolism in mouse liver microsomes after 20 mins; assay type: ADME, Microsome; settings: read-out: Drug metabolism; summary of the method: as §1
[6] = Apparent permeability across human Caco2/TC7 cells; assay type: ADME, cell-based; settings: Caco-2
Summary of the method: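 Caco-2 TC7 clone monolayers; transport measured in both apical-to-basolateral and basolateral-to-apical directions, giving Papp (nm/s) and an efflux ratio.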

[7] = target: Serine/threonine-protein kinase mTOR (Homo sapiens, UniProt P42345); experiment: Inhibition of mTOR
[8] = target: Phosphatidylinositol 4,5-bisphosphate 3-kinase catalytic subunit gamma isoform (Homo sapiens, UniProt P48736); experiment: Inhibition of PI3Kgamma
[9] = target: Phosphatidylinositol 4,5-bisphosphate 3-kinase catalytic subunit alpha isoform (Homo sapiens, UniProt P42336); experiment: Inhibition of PI3Kalpha
[10] = target: T1, Phosphatidylinositol 4,5-bisphosphate 3-kinase catalytic subunit delta isoform (Homo sapiens, UniProt O00329); experiment: Inhibition of PI3Kdelta
T1 sequence (O00329 whole entry): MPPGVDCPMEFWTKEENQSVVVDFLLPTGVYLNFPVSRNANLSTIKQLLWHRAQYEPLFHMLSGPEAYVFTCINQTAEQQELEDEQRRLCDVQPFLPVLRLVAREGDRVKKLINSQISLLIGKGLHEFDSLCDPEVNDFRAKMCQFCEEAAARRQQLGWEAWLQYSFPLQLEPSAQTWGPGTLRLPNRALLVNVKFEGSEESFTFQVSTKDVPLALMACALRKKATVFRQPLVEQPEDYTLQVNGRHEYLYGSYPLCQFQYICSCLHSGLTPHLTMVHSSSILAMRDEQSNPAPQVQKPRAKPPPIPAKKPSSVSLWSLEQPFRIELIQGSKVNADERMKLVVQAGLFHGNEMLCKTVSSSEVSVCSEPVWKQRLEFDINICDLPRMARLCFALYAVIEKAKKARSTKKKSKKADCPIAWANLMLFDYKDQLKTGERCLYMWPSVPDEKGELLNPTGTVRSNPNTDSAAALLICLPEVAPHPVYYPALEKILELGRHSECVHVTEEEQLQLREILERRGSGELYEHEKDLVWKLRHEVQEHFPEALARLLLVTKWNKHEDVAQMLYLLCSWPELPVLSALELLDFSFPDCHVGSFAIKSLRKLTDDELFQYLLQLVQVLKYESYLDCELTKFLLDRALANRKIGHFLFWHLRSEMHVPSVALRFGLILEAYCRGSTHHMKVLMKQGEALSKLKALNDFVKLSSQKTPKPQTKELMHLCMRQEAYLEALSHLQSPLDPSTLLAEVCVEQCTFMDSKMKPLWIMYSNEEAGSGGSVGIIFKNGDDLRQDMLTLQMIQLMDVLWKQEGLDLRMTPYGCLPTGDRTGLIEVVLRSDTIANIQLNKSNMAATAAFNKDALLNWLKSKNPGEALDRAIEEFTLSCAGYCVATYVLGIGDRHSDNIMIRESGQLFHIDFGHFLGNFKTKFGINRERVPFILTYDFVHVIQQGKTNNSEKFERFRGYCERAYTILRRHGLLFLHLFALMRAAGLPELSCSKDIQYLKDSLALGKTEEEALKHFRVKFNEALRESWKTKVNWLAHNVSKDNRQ

[11] = target: Phosphatidylinositol 4,5-bisphosphate 3-kinase catalytic subunit beta isoform (Homo sapiens, UniProt P42338); experiment: Inhibition of PI3Kbeta
[12] = Efflux ratio of permeability […] in human Caco2/TC7 cells; assay type: ADME, cell-based
Summary of the method: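 Caco-2 TC7 clone cells grown as a monolayer; compound transport measured in both directions, apical to basolateral (A–B) and basolateral to apical (B–A); apparent permeability (Papp) read out, and efflux ratio derived from the two directional measurements.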

Phosphatidylinositol 4,5-bisphosphate 3-kinase catalytic subunit beta isoform, sequence (P42338 whole entry, canonical isoform): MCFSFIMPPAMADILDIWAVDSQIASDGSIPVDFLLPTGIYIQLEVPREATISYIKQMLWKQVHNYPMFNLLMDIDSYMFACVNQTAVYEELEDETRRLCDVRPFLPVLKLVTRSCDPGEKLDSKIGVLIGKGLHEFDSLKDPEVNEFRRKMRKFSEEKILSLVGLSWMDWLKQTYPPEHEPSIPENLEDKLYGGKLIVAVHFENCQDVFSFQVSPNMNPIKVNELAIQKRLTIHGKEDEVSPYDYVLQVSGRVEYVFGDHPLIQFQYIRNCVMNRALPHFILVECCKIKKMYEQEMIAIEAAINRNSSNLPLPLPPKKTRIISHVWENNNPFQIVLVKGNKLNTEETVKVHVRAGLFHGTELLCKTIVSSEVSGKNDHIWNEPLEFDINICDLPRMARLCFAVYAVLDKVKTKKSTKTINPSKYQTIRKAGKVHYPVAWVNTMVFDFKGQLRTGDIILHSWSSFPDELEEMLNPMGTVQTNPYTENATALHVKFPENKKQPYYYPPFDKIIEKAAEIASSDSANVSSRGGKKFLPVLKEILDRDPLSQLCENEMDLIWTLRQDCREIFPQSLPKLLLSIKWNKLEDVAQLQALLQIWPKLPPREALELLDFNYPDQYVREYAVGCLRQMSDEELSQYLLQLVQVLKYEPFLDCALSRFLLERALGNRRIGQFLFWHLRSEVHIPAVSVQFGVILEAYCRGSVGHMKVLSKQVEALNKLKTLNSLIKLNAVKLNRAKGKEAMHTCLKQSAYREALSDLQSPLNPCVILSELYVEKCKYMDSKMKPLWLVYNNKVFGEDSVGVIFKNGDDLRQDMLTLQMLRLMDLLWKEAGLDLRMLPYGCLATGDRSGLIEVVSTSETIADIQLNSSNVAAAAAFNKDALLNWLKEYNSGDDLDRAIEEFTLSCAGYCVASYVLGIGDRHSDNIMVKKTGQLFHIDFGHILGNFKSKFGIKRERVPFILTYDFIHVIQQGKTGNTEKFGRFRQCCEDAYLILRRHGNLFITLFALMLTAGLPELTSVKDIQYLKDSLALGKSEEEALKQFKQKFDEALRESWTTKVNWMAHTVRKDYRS
Phosphatidylinositol 4,5-bisphosphate 3-kinase catalytic subunit gamma isoform, sequence (P48736 whole entry, canonical isoform): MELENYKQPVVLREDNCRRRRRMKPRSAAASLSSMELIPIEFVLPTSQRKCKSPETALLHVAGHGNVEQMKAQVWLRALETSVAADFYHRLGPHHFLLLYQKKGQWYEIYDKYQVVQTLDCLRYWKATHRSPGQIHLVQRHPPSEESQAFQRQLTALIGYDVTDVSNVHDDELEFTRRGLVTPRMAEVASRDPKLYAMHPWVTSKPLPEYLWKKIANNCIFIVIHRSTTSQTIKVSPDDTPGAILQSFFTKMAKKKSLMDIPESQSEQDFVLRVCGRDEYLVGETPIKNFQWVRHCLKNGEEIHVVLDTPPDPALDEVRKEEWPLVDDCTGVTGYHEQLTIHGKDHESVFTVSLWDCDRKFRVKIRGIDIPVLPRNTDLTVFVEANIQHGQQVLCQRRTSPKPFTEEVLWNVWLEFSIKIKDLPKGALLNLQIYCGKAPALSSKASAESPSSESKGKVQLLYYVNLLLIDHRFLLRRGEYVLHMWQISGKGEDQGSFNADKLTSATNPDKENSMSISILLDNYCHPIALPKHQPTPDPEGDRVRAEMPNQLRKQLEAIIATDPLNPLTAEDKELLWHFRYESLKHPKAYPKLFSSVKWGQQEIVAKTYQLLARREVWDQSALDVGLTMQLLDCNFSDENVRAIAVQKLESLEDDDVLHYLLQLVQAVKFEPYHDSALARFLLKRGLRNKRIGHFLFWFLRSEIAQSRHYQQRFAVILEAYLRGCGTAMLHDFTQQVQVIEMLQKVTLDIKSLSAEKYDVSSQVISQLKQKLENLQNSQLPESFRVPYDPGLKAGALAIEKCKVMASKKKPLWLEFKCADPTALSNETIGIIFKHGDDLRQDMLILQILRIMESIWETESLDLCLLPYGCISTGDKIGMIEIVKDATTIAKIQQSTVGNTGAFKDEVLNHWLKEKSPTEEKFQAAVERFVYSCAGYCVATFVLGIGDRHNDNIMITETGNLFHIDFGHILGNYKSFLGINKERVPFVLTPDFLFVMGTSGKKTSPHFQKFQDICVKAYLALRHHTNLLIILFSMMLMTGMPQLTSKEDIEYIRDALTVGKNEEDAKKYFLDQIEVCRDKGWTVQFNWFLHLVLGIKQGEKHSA
Cytochrome P450 3A4, sequence (P08684 whole entry): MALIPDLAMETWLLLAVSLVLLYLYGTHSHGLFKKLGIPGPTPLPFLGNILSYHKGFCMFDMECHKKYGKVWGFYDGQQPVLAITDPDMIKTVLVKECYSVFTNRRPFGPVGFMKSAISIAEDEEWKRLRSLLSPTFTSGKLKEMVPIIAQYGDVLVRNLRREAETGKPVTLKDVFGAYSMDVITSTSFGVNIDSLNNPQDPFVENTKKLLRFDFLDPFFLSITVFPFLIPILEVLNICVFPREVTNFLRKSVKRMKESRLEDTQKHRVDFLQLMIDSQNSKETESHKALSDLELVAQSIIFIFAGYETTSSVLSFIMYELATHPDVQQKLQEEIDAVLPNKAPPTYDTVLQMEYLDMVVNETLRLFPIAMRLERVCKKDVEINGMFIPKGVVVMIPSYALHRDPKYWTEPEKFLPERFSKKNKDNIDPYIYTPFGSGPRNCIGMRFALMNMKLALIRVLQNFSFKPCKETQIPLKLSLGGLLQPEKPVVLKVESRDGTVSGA
Phosphatidylinositol 4,5-bisphosphate 3-kinase catalytic subunit alpha isoform, sequence (P42336 whole entry, canonical isoform): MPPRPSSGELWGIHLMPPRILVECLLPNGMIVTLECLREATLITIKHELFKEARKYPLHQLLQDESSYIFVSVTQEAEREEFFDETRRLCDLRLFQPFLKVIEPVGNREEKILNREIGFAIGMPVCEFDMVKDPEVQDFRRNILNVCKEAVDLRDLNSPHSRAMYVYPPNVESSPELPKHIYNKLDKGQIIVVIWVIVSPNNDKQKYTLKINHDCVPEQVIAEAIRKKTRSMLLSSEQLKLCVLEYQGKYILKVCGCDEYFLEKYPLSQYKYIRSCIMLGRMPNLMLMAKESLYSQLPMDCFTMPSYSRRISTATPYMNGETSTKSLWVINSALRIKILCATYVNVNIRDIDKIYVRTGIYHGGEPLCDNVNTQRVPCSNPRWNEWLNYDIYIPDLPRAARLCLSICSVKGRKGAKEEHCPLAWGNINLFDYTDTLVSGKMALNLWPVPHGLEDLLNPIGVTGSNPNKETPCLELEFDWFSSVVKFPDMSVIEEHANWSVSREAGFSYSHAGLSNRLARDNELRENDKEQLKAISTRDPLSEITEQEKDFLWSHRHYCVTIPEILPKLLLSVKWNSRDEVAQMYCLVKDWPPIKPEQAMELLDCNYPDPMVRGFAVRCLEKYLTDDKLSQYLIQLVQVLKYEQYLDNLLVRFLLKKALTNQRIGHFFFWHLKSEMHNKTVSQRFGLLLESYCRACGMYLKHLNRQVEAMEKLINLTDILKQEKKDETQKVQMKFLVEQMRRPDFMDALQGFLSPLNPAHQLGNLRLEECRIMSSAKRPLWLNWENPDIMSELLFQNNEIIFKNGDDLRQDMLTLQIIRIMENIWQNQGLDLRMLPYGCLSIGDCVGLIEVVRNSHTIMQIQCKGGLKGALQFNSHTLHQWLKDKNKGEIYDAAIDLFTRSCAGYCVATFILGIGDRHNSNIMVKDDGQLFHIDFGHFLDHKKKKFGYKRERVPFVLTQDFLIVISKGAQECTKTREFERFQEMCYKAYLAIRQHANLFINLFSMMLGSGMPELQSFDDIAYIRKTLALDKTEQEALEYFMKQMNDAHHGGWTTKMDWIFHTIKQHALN

| metabolised at 20 min [1] [%] | solubility thermodynamic at 16 h [2] [µM] | IC50 [3] [nM] | IC50 [4] [nM] | metabolised at 20 min [5] [%] | Papp [6] [×10⁻⁶ cm/s] | IC50 [7] [nM] | IC50 [8] [nM] | IC50 [9] [nM] | IC50 [10] [nM] | IC50 [11] [nM] | Ratio [12] | SMILES |
| --- | --- | --- | --- | --- | --- | --- | --- | --- | --- | --- | --- | --- |
| 44 | 73 (≈ 22.9 µg/mL) | 68 | > 40000 | 4 | 0.5 | > 10000 | > 10000 |  |  |  |  | O=C(Cc1nc(N2CCOCC2)cc(=O)[nH]1)Nc1ccccc1 |
| 42 | 5 (≈ 2.06 µg/mL) | 38 | > 40000 | 18 | 0.8 |  | 6610 | 4140 | 297 | 26 |  | O=C(Cc1nc(N2CCOCC2)cc(=O)[nH]1)Nc1ccc(F)c(Br)c1 |
|  |  | 349 |  |  |  |  | > 10000 | > 10000 | 2450 | 142 |  | O=C(Cc1nc(N2CCOCC2)cc(=O)[nH]1)Nc1ccccc1F |
| 55 |  | 74 |  | 21 |  |  | > 10000 | 6220 | 1110 | 81 |  | O=C(Cc1nc(N2CCOCC2)cc(=O)[nH]1)Nc1cccc(F)c1 |
| 24 | 45 (≈ 15 µg/mL) | 31 | > 40000 | 27 | 0.6 |  | > 10000 | 2870 | 86 | 13 |  | O=C(Cc1nc(N2CCOCC2)cc(=O)[nH]1)Nc1ccc(F)cc1 |
|  |  | 586 |  |  |  |  | > 10000 | > 10000 | 4270 | 236 |  | Cc1ccccc1NC(=O)Cc1nc(N2CCOCC2)cc(=O)[nH]1 |
| 80 | 3 (≈ 0.985 µg/mL) | 45 |  | 54 | 1.4 |  | 7070 | 626 | 164 | 17 |  | Cc1cccc(NC(=O)Cc2nc(N3CCOCC3)cc(=O)[nH]2)c1 |
|  |  | 1420 |  |  |  |  | 5090 | 2270 | 2780 | 398 |  | O=C(Cc1nc(N2CCOCC2)cc(=O)[nH]1)Nc1ccc(Cl)cc1 |
| 43 | 9 (≈ 3.14 µg/mL) | 100 | > 40000 | 22 | 0.8 |  | > 10000 | 2550 | 278 | 33 |  | O=C(Cc1nc(N2CCOCC2)cc(=O)[nH]1)Nc1cccc(Cl)c1 |
| 76 | 38 (≈ 13.1 µg/mL) | 47 | > 40000 | 47 | 0.3 |  | > 10000 | 2370 | 611 | 15 |  | COc1cccc(NC(=O)Cc2nc(N3CCOCC3)cc(=O)[nH]2)c1 |
| 75 | 6 (≈ 2.36 µg/mL) | 10 | > 40000 | 38 | 1.4 |  | > 10000 | 1910 | 189 | 5 | 26 | O=C(Cc1nc(N2CCOCC2)cc(=O)[nH]1)Nc1cccc(Br)c1 |
| 25 | 3 (≈ 1.05 µg/mL) | 55 |  | 11 | 0.8 |  | > 10000 | 3840 | 135 | 53 |  | O=C(Cc1nc(N2CCOCC2)cc(=O)[nH]1)Nc1ccc(F)c(F)c1 |
| 91 | 3 (≈ 1.04 µg/mL) | 71 | > 40000 | 60 | 0.6 |  | 8010 | 831 | 63 | 6 |  | Cc1cc(NC(=O)Cc2nc(N3CCOCC3)cc(=O)[nH]2)ccc1F |
| 40 | 3 (≈ 1.1 µg/mL) | 19 |  | 14 | 0.8 |  | 6710 | 1900 | 137 | 2 |  | O=C(Cc1nc(N2CCOCC2)cc(=O)[nH]1)Nc1ccc(F)c(Cl)c1 |
| 71 | 33 (≈ 12 µg/mL) | 98 | > 40000 | 28 | 0.2 |  | > 10000 | 3460 | 148 | 3 |  | COc1cc(NC(=O)Cc2nc(N3CCOCC3)cc(=O)[nH]2)ccc1F |
|  |  | 1740 |  |  |  |  | > 10000 | 8140 | 4650 | 175 |  | COC(=O)c1cc(NC(=O)Cc2nc(N3CCOCC3)cc(=O)[nH]2)ccc1F |
|  |  | 1260 |  |  |  |  | > 10000 | 4350 | 3360 | 47 |  | O=C(Cc1nc(N2CCOCC2)cc(=O)[nH]1)Nc1ccc(F)c([N+](=O)[O-])c1 |
|  |  | 340 |  |  |  |  | > 10000 | > 10000 | 4290 | 469 |  | Cn1c(CC(=O)Nc2ccccc2)nc(N2CCOCC2)cc1=O |
|  |  | 110 |  |  |  |  | > 10000 | > 10000 | 1470 | 244 |  | Cn1c(CC(=O)Nc2ccc(F)cc2)nc(N2CCOCC2)cc1=O |
|  |  | 100 |  |  |  |  | > 10000 | 8510 | 1770 | 262 |  | Cn1c(CC(=O)Nc2ccc(F)c(F)c2)nc(N2CCOCC2)cc1=O |
|  |  | 94 |  |  |  |  | > 10000 | 7610 | 2210 | 387 |  | Cn1c(CC(=O)Nc2ccc(F)c(Br)c2)nc(N2CCOCC2)cc1=O |
|  |  | 100 |  |  |  |  | > 10000 | > 10000 | 2400 | 104 |  | COc1cc(NC(=O)Cc2nc(N3CCOCC3)cc(=O)n2C)ccc1F |
